Reference: ChEMBL document CHEMBL4673290, “Diazaspirononane Nonsaccharide Inhibitors of O-GlcNAcase (OGA) for the Treatment of Neurodegenerative Disorders” (J Med Chem, 2020)
Values after ≈ are worked out from the molar mass of the structure shown.

Key:
Protein O-GlcNAcase = Protein O-GlcNAcase (Homo sapiens, UniProt O60502); assay: Inhibition of OGA in HEK293 cells induced with human Tau […] mutant assessed as increase in O-GlcNAcylated protein levels measured after 6 hrs by Hoechst 33342 dye based fluorescence analysis; type: cell-based
Outline: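 Janssen HEK293 line inducible for P301L human Tau 2N4R, seeded two days before at 4000 cells/well in low-glucose assay medium. Compound exposure 6 h with 0.2% DMSO. Cells fixed with 4% PFA, permeabilized, then stained with CTD110.6 anti-O-GlcNAc (1/1000, 4 °C overnight) and a fluorescent secondary. Readout was 488 nm intensity over nine fields; Hoechst nuclei counted. Thiamet-G 200 μM defined maximum. IC50 by nonlinear regression.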

[1] = Inhibition of human recombinant full-length OGA transcript variant 1 expressed in HEK293T cells using FM-GlcNAc as substrate preincubated for 60 mins followed by addition of substrate and measured after 6 hrs by fluorescence assay
Outline: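 Full-length human OGA, 2 nM, preincubated with compound for 60 min at room temperature. FM-GlcNAc substrate at 100 μM final, in 200 mM citrate/phosphate pH 7.2 with 0.005% Tween-20 and ≤1% DMSO. Run 6 h at room temperature, stopped with 500 mM carbonate pH 11.0. Fluorescence read at 485/538 nm. IC50 and Hill coefficient from least-squares fit, normalised to no-inhibitor and saturating reference controls.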

[2] = Inhibition of clostridium perfringens OGA using FM-GlcNAc as substrate preincubated for 60 mins followed by addition of substrate and measured after 6 hrs by fluorescence assay
P-gp (MDR1) = assay: Efflux ratio of apparent permeability across basolateral to apical over apical to basolateral side in MDCK2-MDR1 cells at 5 uM measured after 120 mins in absence of P-gp inhibitor GF120918 by LC-MS/MS analysis; settings: dog, MDCK-MDR1
in vitro [3] = settings: mouse, liver microsomes, CLH
in vitro [4] = settings: human, liver microsomes, CLH
[5] = Dissociation constant, pKa of the compound; type: physicochemical
[6] = Kinetic solubility of compound at pH 2; type: physicochemical; settings: buffer, read-out: Kinetic_solubility
[7] = Kinetic solubility of compound at pH 7.4; type: physicochemical; settings: buffer, read-out: Kinetic_solubility
[8] = Clearance in male CD1 mouse at 1 mg/kg, iv compound dissolved in saline measured after 24 hrs by LC-MS/MS analysis; type: ADME, organism-based; settings: in vivo
Outline: (§1)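 Single 1 mg/kg iv dose in 0.9% saline to three male CD1 mice. Blood sampled at 0.117, 0.333, 1, 2, 4, 7 and 24 h. Plasma prepared by acetonitrile protein precipitation and analysed by qualified LC-MS/MS.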

[9] = Oral bioavailability in male CD1 mouse at 30 mg/kg, compound dissolved in water measured after 24 hrs by LC-MS/MS analysis; type: ADME, organism-based; settings: in vivo
Outline: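 Male CD1 mice, three per arm: 1 mg/kg iv in 0.9% saline and 30 mg/kg po as a solution in water adjusted to about pH 4. Serial blood to 24 h. Plasma levels measured by LC-MS/MS after acetonitrile precipitation. Bioavailability derived from iv and po exposure.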

[10] = Volume of distribution at steady state in male CD1 mouse at 1 mg/kg, iv compound dissolved in saline measured after 24 hrs by LC-MS/MS analysis; type: ADME, organism-based; settings: in vivo, read-out: Vdss; outline: as §1
[11] = AUC (0 to last) in male CD1 mouse at 30 mg/kg, po compound dissolved in water measured after 24 hrs by LC-MS/MS analysis; type: ADME, organism-based; parameters: route oral, time 24 hrs, dose 30 mg/kg; settings: in vivo
Outline: (§2)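 Three male CD1 mice per arm; oral solution in water adjusted to about pH 4. Blood taken at 0.5, 1, 2, 4, 7 and 24 h. Plasma protein-precipitated with acetonitrile and the supernatant quantified by qualified LC-MS/MS.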

[12] = Cmax in male CD1 mouse at 30 mg/kg, po compound dissolved in water measured after 24 hrs by LC-MS/MS analysis; type: ADME, organism-based; parameters: route oral, dose 30 mg/kg, time 24 hrs; settings: in vivo; outline: as §2

Chain of Protein O-GlcNAcase (O60502 whole entry, looked up, stated change not applied): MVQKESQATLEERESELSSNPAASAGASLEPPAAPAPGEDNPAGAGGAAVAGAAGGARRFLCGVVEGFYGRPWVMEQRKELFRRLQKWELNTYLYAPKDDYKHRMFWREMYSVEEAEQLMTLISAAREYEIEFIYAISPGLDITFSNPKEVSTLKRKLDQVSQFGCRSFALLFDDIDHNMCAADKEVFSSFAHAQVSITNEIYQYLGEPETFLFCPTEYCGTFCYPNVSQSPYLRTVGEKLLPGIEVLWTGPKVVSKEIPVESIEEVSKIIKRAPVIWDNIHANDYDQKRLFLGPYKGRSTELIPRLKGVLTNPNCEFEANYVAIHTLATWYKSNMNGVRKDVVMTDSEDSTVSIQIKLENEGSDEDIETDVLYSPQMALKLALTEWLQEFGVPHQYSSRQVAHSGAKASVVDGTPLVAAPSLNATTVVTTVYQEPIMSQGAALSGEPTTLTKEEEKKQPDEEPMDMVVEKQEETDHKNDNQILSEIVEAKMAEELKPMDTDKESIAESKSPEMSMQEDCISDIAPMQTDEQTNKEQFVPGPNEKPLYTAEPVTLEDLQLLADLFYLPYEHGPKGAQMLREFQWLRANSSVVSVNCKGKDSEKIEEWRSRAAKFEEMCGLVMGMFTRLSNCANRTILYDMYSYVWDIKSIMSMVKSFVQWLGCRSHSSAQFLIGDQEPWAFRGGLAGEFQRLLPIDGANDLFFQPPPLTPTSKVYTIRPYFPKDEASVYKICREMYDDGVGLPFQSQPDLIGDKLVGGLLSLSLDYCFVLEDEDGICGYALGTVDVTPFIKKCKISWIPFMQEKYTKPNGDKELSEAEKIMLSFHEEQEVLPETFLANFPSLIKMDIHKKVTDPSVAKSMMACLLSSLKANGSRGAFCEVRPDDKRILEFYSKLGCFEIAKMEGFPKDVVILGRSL

| SMILES | IC50 (Protein O-GlcNAcase) [nM] | IC50 [1] [nM] | also measured |
| --- | --- | --- | --- |
| Cc1cc(N2CCC3(CCN(Cc4ccc5c(c4)OCO5)C3)C2)n2ncnc2n1 (configuration not stated) | > 1000 | 129 | – |
| CC(=O)Nc1ncc(CN2CCC3(CCC(Cc4cc(C)nc(C)c4)C3)C2)s1 (configuration not stated) | 537 | 309 | – |
| CC(=O)Nc1ncc(CN2CC3(CCN(c4cc(C)nc5ncnn45)C3)C2)s1 | 10000 | 34 | IC50 [2]: 3300 nM |
| CC(=O)Nc1ncc(CN2CC[C@]3(C2)C[C@@H](Cc2cc(C)nc(C)c2)C3)s1 | 295 | 209 | – |
| CC(=O)Nc1ncc(CN2CCC3(C2)CN(c2cc(C)nc4ncnn24)C3)s1 | 9330 | 41 | – |
| CC(=O)Nc1ncc(CN2CC[C@]3(C2)C[C@@H](Oc2cc(C)nc(C)c2)C3)s1 | – | 550 | – |
| CC(=O)Nc1ncc(CN2CCC3(CCN(c4cc(C)nc5ncnn45)C3)C2)s1 (configuration not stated) | 575 | 4 | IC50 [2]: 290 nM; efflux ratio at 2 h, 5 µM (P-gp (MDR1)): 13.5; microsomal CLint at 1 h, 1 µM (in vitro [3]): < 13 µL/min/mg; microsomal CLint at 1 h, 1 µM (in vitro [4]): < 8 µL/min/mg |
| CC(=O)Nc1ncc(CN2CC[C@]3(C2)C[C@H](Oc2cc(C)nc(C)c2)C3)s1 | – | 1000 | – |
| CC(=O)Nc1ncc(CN2CCC3(CCC(COc4cc(C)nc(C)c4)C3)C2)s1 (configuration not stated) | 501 | 135 | – |
| CC(=O)Nc1ncc(CN2CC[C@]3(C2)C[C@H](Cc2cc(C)nc(C)c2)C3)s1 | 240 | 204 | – |
| CC(=O)Nc1ncc(CN2CCC3(CCC(c4cc(C)nc(C)c4)C3)C2)s1 (configuration not stated) | 214 | 66 | – |
| CC(=O)Nc1ncc(CN2CCC3(CC(c4cc(C)nc(C)c4)CO3)C2)s1 (configuration not stated) | 603 | 21 | – |
| CC(=O)Nc1ncc(CN2CCC3(CCN(c4cc(C)nc(C)c4)C3)C2)s1 (racemic) | 141 | 6 | pKa [5]: 10.4; efflux ratio at 2 h, 5 µM (P-gp (MDR1)): 1.6; microsomal CLint at 1 h, 1 µM (in vitro [3]): < 8 µL/min/mg; microsomal CLint at 1 h, 1 µM (in vitro [4]): < 8 µL/min/mg |
| CC(=O)Nc1ncc(CN2CCC3(CCN(c4cc(C)nc(C)n4)C3)C2)s1 (racemic) | 170 | 13 | – |
| CC(=O)Nc1ncc(CN2CCC3(CCN(c4cc(C)nc5ccccc45)C3)C2)s1 (racemic) | 39 | 9 | solubility kinetic [6]: 87 µM (≈ 36.7 µg/mL); solubility kinetic [7]: 71 µM (≈ 29.9 µg/mL) |
| Cc1cc(N2CCC3(CCN(Cc4ccc5sc(C)nc5c4)C3)C2)n2ncnc2n1 (racemic) | > 1000 | 22 | – |
| CC(=O)Nc1ncc(CN2CCC3(CCN(c4cc(C)nc(C(F)(F)F)c4)C3)C2)s1 (racemic) | 380 | 19 | efflux ratio at 2 h, 5 µM (P-gp (MDR1)): 32.2; microsomal CLint at 1 h, 1 µM (in vitro [3]): 55 µL/min/mg; microsomal CLint at 1 h, 1 µM (in vitro [4]): 46 µL/min/mg |
| CC(=O)Nc1ncc(CN2CCC3(CC(COc4cc(C)nc(C)c4)C3)C2)s1 (racemic) | – | 316 | – |
| CC(=O)Nc1ncc(CN2CC[C@]3(C[C@H](Oc4cc(C)nc(C)c4)CO3)C2)s1 (racemic) | 537 | 30 | – |
| CC(=O)Nc1ncc(CN2CCC3(CC(c4cc(C)nc(C)c4)C3)C2)s1 (racemic) | 182 | 36 | – |
| CC(=O)Nc1ncc(CN2CCC3(CCN(c4cc(C)n5ccnc5n4)C3)C2)s1 (racemic) | 437 | 1 | efflux ratio at 2 h, 5 µM (P-gp (MDR1)): 1.2; microsomal CLint at 1 h, 1 µM (in vitro [3]): 16 µL/min/mg; microsomal CLint at 1 h, 1 µM (in vitro [4]): < 8 µL/min/mg |
| Cc1cc(N2CCC3(CCNC3)C2)n2ncnc2n1 (racemic) | > 10000 | 3240 | – |
| COc1cc(N2CCC3(CCN(Cc4cnc(NC(C)=O)s4)C3)C2)cc(C)n1 (racemic) | 56 | 6 | efflux ratio at 2 h, 5 µM (P-gp (MDR1)): 27.7; microsomal CLint at 1 h, 1 µM (in vitro [3]): 12 µL/min/mg; microsomal CLint at 1 h, 1 µM (in vitro [4]): < 8 µL/min/mg |
| CC(=O)Nc1ncc(CN2CCC3(CCN(c4cc(C)cc(C)n4)C3)C2)s1 (racemic) | 46 | 4 | efflux ratio at 2 h, 5 µM (P-gp (MDR1)): 24.8; microsomal CLint at 1 h, 1 µM (in vitro [3]): 264 µL/min/mg; microsomal CLint at 1 h, 1 µM (in vitro [4]): 101 µL/min/mg |
| Cc1cc(N2CCC3(CCN(Cc4ccc5nccnc5c4)C3)C2)n2ncnc2n1 (racemic) | > 10000 | 74 | – |
| CC(=O)Nc1ncc(CN2CC[C@]3(C[C@@H](Oc4cc(C)nc(C)c4)CO3)C2)s1 (racemic) | – | 209 | – |
| CC(=O)Nc1ncc(CN2CCC3(CCN(c4cc(C)nc5ccccc45)C3)C2)s1 (single isomer, unassigned; (+)) | 17 | 5 | clearance [8]: 55.8 mL/min/kg; bioavailability [9]: 23.1%; Vd [10]: 17.8 L/kg; AUC(0-t) at 24 h [11]: 1940 ng·h/mL; Cmax [12]: 331 ng/mL; microsomal CLint at 1 h, 1 µM (in vitro [3]): 15 µL/min/mg; microsomal CLint at 1 h, 1 µM (in vitro [4]): < 8 µL/min/mg |
| CC(=O)Nc1ncc(CN2CCC3(CCN(c4cc(C)nc5ccccc45)C3)C2)s1 (single isomer, unassigned; (-)) | 263 | 25 | – |
